Entries after “also recorded” stand apart in the source; their conditions may differ. Bridge positions count the residues as written; N and C are the ends. Peptide text beside a SMILES is read from it.
Assays:
blood-brain barrier [1] = assay: In-situ rat brain perfusion, 14C-mannitol brain delivery; assay type: in vivo, Sprague-Dawley rats; conditions: peptide 1.0 mM, 240-s perfusion, then 240-s 14C-mannitol
Outline: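 Sprague-Dawley rats were anaesthetised i.p. with ketamine 100 mg/kg plus xylazine 5 mg/kg. Perfusion via a left common carotid cannula at 5.0 mL/min began right after cardiac puncture: 20-s saline, 240-s test compound (1.0 mM) or vehicle, 240-s ¹⁴C-mannitol, then 5-s saline wash. Perfusate was filter-sterilised and oxygenated (95% air/5% CO₂, 37 °C). Rectal temperature was held at 36.5 ± 0.5 °C.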

blood-brain barrier [2] = assay: MRI of Gd-DTPA brain deposition after i.v. peptide; assay type: in vivo, Balb/c mice
blood-brain barrier [3] = assay: NIRF imaging of IRdye800cw-PEG and R800 brain deposition; assay type: in vivo, mice; conditions: 0.01 mmol/kg peptide i.v., ex vivo brain-to-plasma fluorescence ratio
Outline: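 Mice received test compound 0.010 mmol/kg or PBS i.v. After 5 min, IRDye 800CW PEG (~25 kDa, 0.01 μmol/kg) and R800 (P-gp substrate, 0.032 μmol/kg) were given i.v. Mice were killed by cardiac perfusion of 10% formaldehyde 20 min after treatment. Brains were imaged ex vivo by near-infrared scanner, and ROI fluorescence per unit tissue was divided by fluorescence per μL blood at the same time point.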

MDCK-II cell monolayers [4] = assay: Inhibition of junction resealing in MDCK cell monolayers; assay type: cell-based, canine; conditions: peptide 1.0 mM apical and basolateral, TEER, 5- and 6-h time points
MDCK-II cell monolayers [5] = assay: Direct junction modulation of intact MDCK cell monolayers; assay type: cell-based, canine; conditions: peptide 1.0 mM, Ca2+-sufficient buffer, 7- and 8-h time points
Outline: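 MDCK-II cells were seeded at 75,000 cells/well on 0.4 μm polyester Transwell membranes and grown 5–8 days, with starting TEER of 280–320 ohm.cm². Monolayers were washed in HBSS (25 mM glucose, 2 mM CaCl₂, 0.75 mM MgSO₄, 10 mM HEPES), with no Ca²⁺-free step. They were then exposed apically and basolaterally to test compound (1.0 mM) or none, and TEER was read hourly for 6–8 h by voltohmmeter.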

[6] = Peptide stability in rat plasma; assay type: in vitro ADME; conditions: rat plasma (NaHeparin)
Outline: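 Test compound in DMSO was spiked into heparinised rat plasma (final DMSO 0.6%) and shaken at 50 rpm at 37 °C for up to 8 or 72 h, about 2–3 half-lives. Samples were deproteinised with ACN:H₂O:EtOAc (6:1:1) and centrifuged at 17226 g. Remaining peptide was quantified by LC-MS/MS against a peptide internal standard, and half-life was calculated.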

blood-brain barrier [7] = conditions: completely reversed by 4 h following treatment; cited from earlier work
[8] = 0.01 mmol/kg i.v., AUC over 42 min, posterior, midbrain, anterior
[9] = 0.001, 0.0032, 0.01 mmol/kg i.v., 42-min session

Compound | passage of 14C-mannitol into rat brain compared to vehicle (blood-brain barrier [1]) | Gd-DTPA enhancement after 1-h peptide pretreatment (blood-brain barrier [2]; [8]) | Gd-DTPA enhancement after 2-h peptide pretreatment (blood-brain barrier [2]; [8]) | maximum enhancement of Gd-DTPA compared to background at 0 time point (blood-brain barrier [2]; 0.010 mmol/kg i.v., posterior region, Gd-DTPA 0.4 mmol/kg, 42-min MRI session) | duration of BBB modulation (Gd-DTPA) (blood-brain barrier [2]; 0.01 mmol/kg i.v., various pretreatment times, MRI) | AUC of Gd-DTPA deposition vs vehicle, anterior region (blood-brain barrier [2]; [9]) | AUC of Gd-DTPA deposition vs vehicle, midbrain (blood-brain barrier [2]; [9]) | AUC of Gd-DTPA deposition vs vehicle, posterior region (blood-brain barrier [2]; [9]) | increase in brain delivery of Gd-DTPA (blood-brain barrier [2]; following peptide treatment) | brain deposition of IRdye800cw-PEG, 5-min pretreatment (blood-brain barrier [3]) | inhibition of junction resealing compared to HBSS (MDCK-II cell monolayers [4]) | lowering of TEER of intact monolayers compared to HBSS (MDCK-II cell monolayers [5]) | half-life [6] | duration for which BBB modulation was observed (blood-brain barrier [7])
CC(=O)N[C@@H](CO)C(=O)N[C@@H](Cc1c[nH]cn1)C(=O)N[C@@H](C)C(=O)N[C@H](C(=O)N[C@@H](C)C(=O)N[C@@H](CO)C(N)=O)C(C)C [HAV4] (Ac-SHAVAS-NH2) | significantly enhanced | did not produce any Gd-DTPA enhancement | did not produce any Gd-DTPA enhancement | up to fivefold | < 1 h | significantly higher than those of the vehicle group at all peptide doses examined | only treatment with 0.01 mmol/kg showed significant enhancement compared to vehicle | significantly higher than those of the vehicle group at all peptide doses examined | 3-4 fold | higher than in saline-treated controls | significantly inhibited the resealing; also recorded: inhibited the junction resealing | lowered the TEER values significantly | 2.4 h | –
Ac-CDTPPVC-NH2 (disulfide 1-7 (inferred); SMILES CC(=O)N[C@H]1CSSC[C@@H](C(N)=O)NC(=O)[C@H](C(C)C)NC(=O)[C@@H]2CCCN2C(=O)[C@@H]2CCCN2C(=O)[C@H]([C@@H](C)O)NC(=O)[C@H](CC(=O)O)NC1=O) [ADTC5] | – | – | – | – | – | – | – | – | – | – | – | – | – | 2 h

Reference: PMC4756412 (Journal of pharmaceutical sciences, 2016)
